What was measured:
Type in all cases: functional
[1] = Cytotoxicity against human NCI60 cells assessed as cell growth at 10^-5 M after 48 hrs by SRB assay; conditions: NCI60, 48 h, read-out: Activity
Summary of the method: (§1)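 NCI human tumor cell line panel from nine cancer types. Each line was inoculated and preincubated 24–48 h, then exposed to a single concentration (10^-5 M) for 48 h. Growth was read by sulforhodamine B protein staining, measured spectrophotometrically. Value reported as percent growth of treated cells relative to untreated controls.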

ACHN = assay: Cytotoxicity against human ACHN cells assessed as cell growth at 10^-5 M after 48 hrs by SRB assay; conditions: read-out: Activity
Summary of the method: (§2)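 NCI 60-cell-line one-dose primary screen: cells inoculated and preincubated 24–48 h, then test agent added at a single 10^-5 M concentration for a further 48 h. Endpoint is sulforhodamine B protein staining read spectrophotometrically. Reported as percent growth relative to untreated control cells.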

MDA-MB-468 = assay: Cytotoxicity against human MDA-MB-468 cells assessed as cell growth at 10^-5 M after 48 hrs by SRB assay; conditions: MDA-MB-468, 48 h, read-out: Activity; summary of the method: as §2
COLO 205 = assay: Growth inhibition of human COLO205 cells after 48 hrs by SRB assay; conditions: COLO 205, 48 h
Summary of the method: (§3)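 NCI panel of about 60 human tumor lines, 48 h continuous exposure at five 10-fold dilutions from 10^-4 to 10^-8 M. SRB protein staining was read as absorbance at time zero, in untreated controls and at each concentration. GI50 is the concentration giving 50% lower net protein increase than controls. TGI is where Ti = Tz, and LC50 is 50% protein loss versus start.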

SF-295 = assay: Growth inhibition of human SF295 cells after 48 hrs by SRB assay; conditions: SF-295, 48 h
Summary of the method: (§4)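 NCI 60-cell-line human tumor panel. Cells were inoculated and preincubated for 24–48 h, then exposed continuously to compound for 48 h. Primary screen used a single 10^-5 M concentration. Growth was measured by sulforhodamine B protein staining, read spectrophotometrically, and reported as percent growth versus untreated controls. Selected compounds were also run at five 10-fold dilutions (10^-4 to 10^-8 M) to derive GI50 from time-zero-corrected absorbances.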

SNB-75 = assay: Growth inhibition of human SNB75 cells after 48 hrs by SRB assay; conditions: SNB-75, 48 h; summary of the method: as §4
IGROV-1 = assay: Growth inhibition of human IGROV1 cells after 48 hrs by SRB assay; conditions: IGROV-1, 48 h; summary of the method: as §3
[2] = Growth inhibition of human Hs 578T cells after 48 hrs by SRB assay; summary of the method: as §3
T47D = assay: Growth inhibition of human T47D cells after 48 hrs by SRB assay; summary of the method: as §4
[3] = tested on: Photobacterium leiognathi; assay: Antibacterial activity against Photobacterium leiognathi Sh1 assessed as inhibition of bacterial luminescence at 0.25 mg/mL after 10 mins by bioluminometry-based chronic action test; parameters: scale not given: the % may be the effect or the level left; conditions: in the assay text read “after 16 to 18 hrs” for “after 10 mins”
Summary of the method: (§5)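 Chronic (growth plus luminescence) test with P. leiognathi Sh1 at 10^5 cells/mL in chloride solution, compounds added in DMSO. After 10 min at 25 °C, growth medium added at 1:50 and the mix incubated 16–18 h at 30 °C. Luminescence then measured by bioluminometer as % of untreated control. Tetracycline reference.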

Escherichia coli = assay: Antibacterial activity against Escherichia coli assessed as zone of inhibition at 0.1 mg/mL after 24 hrs by stiff-plate agar-diffusion method; conditions: read-out: DIZ
Yamadazyma tenuis [4] = assay: Antifungal activity against Candida tenuis assessed as zone of inhibition at 0.5 mg/mL after 48 to 72 hrs by stiff-plate agar-diffusion method; conditions: read-out: DIZ
Yamadazyma tenuis [5] = assay: Antifungal activity against Candida tenuis assessed as zone of inhibition at 0.1 mg/mL after 48 to 72 hrs by stiff-plate agar-diffusion method; conditions: read-out: DIZ
CAKI-1 = assay: Cytotoxicity against human Caki1 cells assessed as cell growth at 10^-5 M after 48 hrs by SRB assay; conditions: CAKI-1, 48 h, read-out: Activity; summary of the method: as §2
PC-3 = assay: Cytotoxicity against human PC3 cells assessed as cell growth at 10^-5 M after 48 hrs by SRB assay; conditions: PC-3, 48 h, read-out: Activity; summary of the method: as §1
SR = assay: Cytotoxicity against human SR cells assessed as cell growth at 10^-5 M after 48 hrs by SRB assay; conditions: read-out: Activity; summary of the method: as §1
A549 = assay: Cytotoxicity against human A549 cells assessed as cell growth at 10^-5 M after 48 hrs by SRB assay; conditions: A549, 48 h, read-out: Activity; summary of the method: as §2
U-251 = assay: Cytotoxicity against human U251 cells assessed as cell growth at 10^-5 M after 48 hrs by SRB assay; conditions: U-251, 48 h, read-out: Activity; summary of the method: as §1
SK-MEL-5 = assay: Cytotoxicity against human SK-MEL-5 cells assessed as cell growth at 10^-5 M after 48 hrs by SRB assay; conditions: SK-MEL-5, 48 h, read-out: Activity; summary of the method: as §1
NCI-H522 = assay: Cytotoxicity against human NCI-H522 cells assessed as cell growth at 10^-5 M after 48 hrs by SRB assay; conditions: NCI-H522, 48 h, read-out: Activity; summary of the method: as §1
LOX IMVI = assay: Cytotoxicity against human LOXIMVI cells assessed as cell growth at 10^-5 M after 48 hrs by SRB assay; conditions: read-out: Activity; summary of the method: as §2
MCF7 = assay: Cytotoxicity against human MCF7 cells assessed as cell growth at 10^-5 M after 48 hrs by SRB assay; conditions: MCF7, 48 h, read-out: Activity; summary of the method: as §2
NCI-H23 = assay: Cytotoxicity against human NCI-H23 cells assessed as cell growth at 10^-5 M after 48 hrs by SRB assay; conditions: NCI-H23, 48 h, read-out: Activity; summary of the method: as §1
SW-620 = assay: Cytotoxicity against human SW620 cells assessed as cell growth at 10^-5 M after 48 hrs by SRB assay; conditions: SW-620, 48 h, read-out: Activity; summary of the method: as §1
Malme-3M = assay: Cytotoxicity against human MALME-3M cells assessed as cell growth at 10^-5 M after 48 hrs by SRB assay; conditions: read-out: Activity; summary of the method: as §2
[6] = tested on: Photobacterium leiognathi; assay: Antibacterial activity against Photobacterium leiognathi Sh1 assessed as inhibition of bacterial luminescence at 0.025 mg/mL after 10 mins by bioluminometry-based chronic action test; parameters: scale not given: the % may be the effect or the level left; conditions: in the assay text read “after 16 to 18 hrs” for “after 10 mins”; summary of the method: as §5
[7] = tested on: Photobacterium leiognathi; assay: Antibacterial activity against Photobacterium leiognathi Sh1 assessed as inhibition of bacterial luminescence at 0.25 mg/mL after 10 mins by bioluminometry-based acute action test; parameters: scale not given: the % may be the effect or the level left
Summary of the method: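 Marine P. leiognathi Sh1 (Azov Sea shrimp isolate) diluted in chloride solution to 10^5 cells/mL; compounds suspended in DMSO mixed with 1 mL bacterial suspension. Acute test: 10 min at 25 °C, then bioluminescence measured by bioluminometer as % of compound-free control. Tetracycline reference.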

[8] = read-out: pLC50 (the source's name) (converted)

## CCC1C2CCC(C2)C1NC(=O)CSc1nc2ccccc2c2nc(=O)c(-c3ccc(OC)cc3)nn12 (centres undefined)
[1]
  growth at 10 µM: 73.7%
ACHN
  growth at 10 µM: -17.1%
MDA-MB-468
  growth at 10 µM: -59.5%
COLO 205
  GI50: 3.47 µM
COLO 205; [8]
  CC50: > 50.1 µM
COLO 205; read-out: pTGI
  TGI: > 50.1 µM
SF-295
  GI50: 3.47 µM
SF-295; [8]
  CC50: > 50.1 µM
SF-295; read-out: pTGI (converted)
  TGI: 21.9 µM
SNB-75
  GI50: 3.09 µM
SNB-75; [8]
  CC50: 30.9 µM
SNB-75; read-out: pTGI (converted)
  TGI: 11.5 µM
IGROV-1
  GI50: 2690 nM
IGROV-1; [8]
  CC50: > 50.1 µM
IGROV-1; read-out: pTGI (converted)
  TGI: 36.3 µM
[2]
  GI50: 3.89 µM
[2]; [8]
  CC50: > 50.1 µM
[2]; read-out: pTGI (converted)
  TGI: 20 µM
T47D
  GI50: 3.72 µM
T47D; [8]
  CC50: > 50.1 µM
T47D; read-out: pTGI
  TGI: > 50.1 µM
[3]
  Activity: 80%
Escherichia coli
  zone of inhibition at 100 µg/mL: 0 mm
Yamadazyma tenuis [4]
  zone of inhibition at 500 µg/mL: 0 mm
Yamadazyma tenuis [5]
  zone of inhibition at 100 µg/mL: 0 mm
CAKI-1
  growth at 10 µM: 36.1%
PC-3
  growth at 10 µM: 55.1%
SR
  growth at 10 µM: 7.67%
A549
  growth at 10 µM: 50.4%
U-251
  growth at 10 µM: -98.9%
SK-MEL-5
  growth at 10 µM: 59.8%
NCI-H522
  growth at 10 µM: -49.9%
LOX IMVI
  growth at 10 µM: 70.5%
MCF7
  growth at 10 µM: 48.2%
NCI-H23
  growth at 10 µM: 62.8%
SW-620
  growth at 10 µM: 45.9%
Malme-3M
  growth at 10 µM: -29.2%
[6]
  Activity: 85.3%
[7]
  Activity: 90.9%
